SENP1 FRET inh: SENP1 (human) catalytic domain inhibition. recombinant SENP1 catalytic domain, CyPet-SUMO1-YPet FRET cleavage. inhibition, % at 10 µM. Q9P0U3. 360,000 tested, 0.21% active;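 active = inhibition at least 30% at 10 µM, raw YFP signal under a set limit, fluorescence ratio 0.5 to 1.5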;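 also: 0% = enzyme with DMSO and 100% = no enzyme wells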
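system = hSENP1 catalytic domain, recombinant | reagent = SFCypet-SUMO1-SFYpet substrate at 25 nM | doses = one dose per compound, 10 µM, 0.5% DMSO | incubation = enzyme reaction for 50 min at room temperature, dark | measured by = FRET, CFP and YFP emission | controls = no-enzyme low, enzyme-DMSO high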
NadD inh: inhibitors of Staphylococcus aureus NadD; purified NadD enzyme, colorimetric absorbance read-out; inhibition, % at 20 µM; 360,000 tested, 0.78% active; in the data active = inhibition above about 26%
ABHD5 PLIN5 PPI: ABHD5-PLIN5 protein interaction inhibition; Split G. princeps luciferase complementation, luminescence, 4 h; inhibition, % at 4 µM; 360,000 tested, 0.78% active; AID 602281;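 active = inhibition above the mean inhibition across every tested compound plus 3 SD, cut at about 22% in these data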;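 also: 0% = DMSO only wells and the 100% control is not disclosed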
Target sequence (Q00G26 whole entry, looked up): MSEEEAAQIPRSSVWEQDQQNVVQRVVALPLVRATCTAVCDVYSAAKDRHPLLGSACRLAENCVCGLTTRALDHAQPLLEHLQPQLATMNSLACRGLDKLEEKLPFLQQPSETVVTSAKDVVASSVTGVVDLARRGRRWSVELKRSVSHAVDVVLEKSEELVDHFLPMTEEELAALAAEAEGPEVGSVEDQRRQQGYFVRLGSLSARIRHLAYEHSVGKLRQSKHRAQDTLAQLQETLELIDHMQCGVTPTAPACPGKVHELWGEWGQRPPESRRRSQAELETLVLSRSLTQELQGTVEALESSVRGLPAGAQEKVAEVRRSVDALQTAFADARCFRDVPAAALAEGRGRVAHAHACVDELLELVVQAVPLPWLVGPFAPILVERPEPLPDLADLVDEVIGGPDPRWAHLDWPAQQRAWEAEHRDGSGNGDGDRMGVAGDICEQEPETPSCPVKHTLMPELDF
Target sequence (Q8WTS1 whole entry, looked up): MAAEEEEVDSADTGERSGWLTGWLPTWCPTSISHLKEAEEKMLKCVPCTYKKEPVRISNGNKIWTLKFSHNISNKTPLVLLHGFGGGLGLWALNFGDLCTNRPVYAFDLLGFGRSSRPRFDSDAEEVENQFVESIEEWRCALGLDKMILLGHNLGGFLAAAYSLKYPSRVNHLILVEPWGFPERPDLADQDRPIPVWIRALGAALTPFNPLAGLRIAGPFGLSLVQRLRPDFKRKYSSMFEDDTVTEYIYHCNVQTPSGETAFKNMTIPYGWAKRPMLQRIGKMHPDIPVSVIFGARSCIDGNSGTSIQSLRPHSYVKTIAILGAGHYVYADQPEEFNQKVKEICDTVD
GRK2 aptamer HTS: human GRK2 inhibition via aptamer displacement | bead flow cytometry, FAM-aptamer displacement from GRK2 | 330,000 tested, 0.59% active | inhibition of aptamer binding, % at 10 µM | P25098;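 active = inhibition of aptamer binding above 40%, roughly 3 SD of noise, on plates passing a quality check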;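 also: median bead fluorescence of bound FAM aptamer so fluorescent compounds give negative values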
B2AR ag: agonists of human beta-2 adrenergic receptor inducing internalization; response, % (no concentration beside the values); 340,000 tested, 0.43% active; AID 504454; P07550; Am2.2-beta2AR cells, FAP receptor internalization, flow cytometry;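 active = response above a set limit, near 3 SD of response in nonfluorescent compounds, cut at about 42% in these data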
NadD conf: confirmation of Staphylococcus aureus NadD inhibitors; inhibition, % at 20 µM; shares compounds with NadD inh; 2,000 tested, 13% active; purified S. aureus NadD, colorimetric enzyme assay; AID 624309; in the data active = inhibition mostly above about 42%, no sharp cut-off; inactive = mostly below about 42%
Starred values were filed as active, the others as inactive; . = not tested or not shown. Most compounds without a hit are left out; they make up all but 2.5% or so of the library.

SMILES	SENP1 FRET inh	NadD inh	ABHD5 PLIN5 PPI	GRK2 aptamer HTS	B2AR ag	NadD conf
N=c1c(C(=O)NCc2ccco2)cc2c(=O)n3ccccc3nc2n1Cc1ccccc1	-14	32*	21	2	35	26
Cc1ccc(NS(=O)(=O)c2cc(C(=O)Nc3cccc([N+](=O)[O-])c3)ccc2C)cc1	3	1	8	0	3	.
CSc1nsc(/C=C/Nc2cccc(Cl)c2)c1C#N	-36	32*	-2	11	6	0
Nc1nc(COC(=O)C2CC(=O)N(CCc3ccccc3)C2)nc(Nc2ccccc2)n1 (stereo not drawn)	2	-3	3	0	1	.
Cc1ccc(C2=NNC(=Nc3ccc(F)cc3)SC2)cc1	0	13	-19	.	0	.
S=c1[nH]nc(-c2cc(-c3ccccc3)n[nH]2)n1/N=C/c1ccc(Cl)cc1	3	26*	-7	4	-4	39
COc1cccc(NC(=O)COc2ccc(C(=S)N3CCN(C)CC3)cc2OC)c1	3	-1	0	0	-3	.
O=C(CCN1C(=O)c2ccccc2C1=O)Nc1ccccc1C(F)(F)F	-1	5	-7	0	3	.
O=C(Nc1nc(-c2ccccc2)cs1)c1ccc2c(c1)S(=O)(=O)c1ccccc1C2=O	5	35*	-5	0	9	5
CSc1ccccc1NC(=O)CSc1nnc(CNC(=O)c2ccccc2F)n1C	1	1	3	0	-13	.
N#CCC(=O)N/N=C/c1cc(Br)ccc1OCc1cccc2ccccc12	2	26*	-2	2	3	29
CCn1cc(/C=N/NC(=O)c2cc3c(ccc4ccccc43)o2)c2ccccc21	-19	36*	-4	1	12	48*
O=C(COC(=O)c1ccc(Br)o1)Nc1nc2c(F)c(F)c(F)cc2s1	-69	34*	12	0	5	28
NC(=O)[C@H]1CC2(CC(c3cccc(NC(=O)COc4ccc(Cl)cc4)c3)=NO2)CN1C(=O)Cc1ccc([N+](=O)[O-])cc1 (stereo partly drawn)	2	33*	2	3	0	29
CCN(CC)C(=O)c1sc2nc(-c3cccs3)cc(-c3cccs3)c2c1N	29	73*	2	3	-74	8
CC(=O)c1cccc(NC(=O)C(C)OC(=O)/C=C/c2cccs2)c1 (stereo not drawn)	3	-3	3	.	-7	.
O=[N+]([O-])c1cc(S(=O)(=O)Nc2cccc(Cl)c2)ccc1N/N=C/c1ccc(N2CCOCC2)cc1	0	28*	0	0	2	0
N#Cc1cccc(C(=O)Nc2cccc(S(=O)(=O)N3CCCC3)c2)c1	0	-5	-1	3	-13	.
Cc1nc2ccccc2c(=O)n1/N=C/c1ccccc1O	-12	-1	-1	0	-5	.
Cc1[nH]c2c(ccc3ccccc32)c1C1C(CCN)C1(C)C (stereo not drawn)	-31	33*	20	0	7	1
CCCC(C)C(=O)Nc1nc(C)c(-c2csc(Nc3cc(Cl)ccc3C)n2)s1 (stereo not drawn)	-17	28*	-11	0	7	13
COc1cccc(CCC2C(=O)CCCC2=O)c1	-1	-4	2	.	-1	.
CC(=O)CCn1cc([N+](=O)[O-])nc1C	1	-5	-5	1	0	.
COc1ccc([C@H]2C(C#N)=C([S-])N[C@](C)(O)[C@@H]2[n+]2ccccc2)cc1	-33	45*	-1	.	21	39
CC1=CC(C)(C)N2C(=O)C(=O)c3cc(OC(=O)c4ccco4)cc1c32	-6	-1	-2	0	15	.
C[C@H](NC(=O)c1nc[nH]c1C(=O)N[C@@H](CCCCN)C(=O)OC(C)(C)C)C(=O)OCc1ccccc1	-2	-1	1	9	-3	.

High-throughput results: PubChem BioAssay, several laboratories
